CRFBP-R2 agonist: agonists of CRF-BP/CRF-R2 complex, primary screen, cell-based, HEK293, calcium dye fluorescence, uHTS; calcium dye fluorescence (FLIPR); percent of saturating CRF peptide response; activation, % at 13.2 µM; 0.46% of 350,000 active; AID 588473, 2011;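 active = activation of at least 50%, plus an integration ratio under a set limit after plate pattern correction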;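 note: plate controls were neutral control wells without compound for no effect and CRF at EC100 for full effect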
TAAR1 antagonist: human TAAR1 antagonists, primary screen, Fluo-8 calcium fluorescence, CHO RD-HGA16 cells | Trace amine-associated receptor 1 (Homo sapiens), Q96RJ0 | antagonist | inhibition, % at 3 µM | 1.5% of 360,000 active;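 active = inhibition above a per-plate cutoff, the mean inhibition of test compounds on that plate plus 3 SD, cut at about 49% in these data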;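 note: 0% = DMSO plus EC80 beta-PEA response and 100% = DMSO alone without agonist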
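Test system: hTAAR1-expressing CHO RD-HGA16 cells, Gα16-coupled; Probe or stimulus: EC80 β-phenethylamine stimulus; Compound dosing: single nominal final test compound concentration of 3 µM; Timing: 140 s kinetic read after compound, 140 s after agonist; Signal: Fluo-8 calcium-sensitive fluorescence; Measure: % inhibition of agonist calcium response; Controls: DMSO and EC80 PEA controls.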
ANO1 block: TMEM16A chloride channel inhibitors, primary screen, cell-based, HTS | HEK293 TMEM16A/YFP iodide influx fluorescence, ionomycin | normalized B-score (activity score, 25-100; higher = stronger inhibition) at 10 µM | 1.2% of 310,000 active | AID 588511, 2011;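 active = ratio plate-corrected score three or more library SD toward inhibition, starting fluorescence score within five deviations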;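 note: score derived from kinetic fluorescence span divided by baseline fluorescence per well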
Target sequence (Q8BHY3 whole entry, looked up): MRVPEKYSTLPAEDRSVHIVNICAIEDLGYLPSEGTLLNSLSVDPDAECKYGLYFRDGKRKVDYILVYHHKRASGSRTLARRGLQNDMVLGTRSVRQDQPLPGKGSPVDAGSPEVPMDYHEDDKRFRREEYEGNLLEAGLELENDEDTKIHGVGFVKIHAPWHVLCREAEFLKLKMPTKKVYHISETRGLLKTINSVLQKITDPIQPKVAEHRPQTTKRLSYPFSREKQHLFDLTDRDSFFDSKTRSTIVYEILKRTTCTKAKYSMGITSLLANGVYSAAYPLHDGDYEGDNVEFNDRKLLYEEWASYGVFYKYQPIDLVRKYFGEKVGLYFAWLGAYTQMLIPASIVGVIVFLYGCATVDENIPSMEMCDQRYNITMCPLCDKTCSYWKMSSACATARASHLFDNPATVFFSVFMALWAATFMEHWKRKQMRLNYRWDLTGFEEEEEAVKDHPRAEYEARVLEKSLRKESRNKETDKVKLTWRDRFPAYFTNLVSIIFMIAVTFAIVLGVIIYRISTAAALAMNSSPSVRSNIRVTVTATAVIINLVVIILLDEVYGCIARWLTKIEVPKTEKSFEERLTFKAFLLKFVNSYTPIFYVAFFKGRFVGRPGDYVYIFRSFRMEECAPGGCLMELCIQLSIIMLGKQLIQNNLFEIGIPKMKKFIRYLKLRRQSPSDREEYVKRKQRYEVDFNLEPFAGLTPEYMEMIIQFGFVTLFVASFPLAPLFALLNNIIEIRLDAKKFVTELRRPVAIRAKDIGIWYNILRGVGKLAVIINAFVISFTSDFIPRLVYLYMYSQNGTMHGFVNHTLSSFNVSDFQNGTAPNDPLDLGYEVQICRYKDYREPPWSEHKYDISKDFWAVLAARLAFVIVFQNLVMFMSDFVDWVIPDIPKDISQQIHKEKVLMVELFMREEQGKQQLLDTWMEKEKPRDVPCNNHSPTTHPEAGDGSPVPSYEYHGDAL
TMEM16A act: TMEM16A chloride channel activators or potentiators, primary screen, cell-based, HTS. Anoctamin-1 (Mus musculus), Q8BHY3. HEK293 TMEM16A/YFP-H148Q/I152L, iodide quench fluorescence; stronger effect = lower value. B-score at 10 µM. 0.3% of 340,000 active. AID 623877, 2012;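 active = fluorescence-ratio B-score plate-corrected deviation score at least 3 library SD below zero, with starting fluorescence score within 5 deviations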;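 note: channel opened by trigger with iodide after compound preincubation; score built on the fluorescence ratio of max minus min over baseline; more negative score means more quench and so TMEM16A activation or potentiation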
CRFBP-R2 block: antagonists of CRF-BP/CRF-R2 complex, primary screen, cell-based, HEK293, calcium dye fluorescence, uHTS. CRF-induced calcium fluorescence. inhibition, % at 11.8 µM. 0.59% of 350,000 active. AID 588475, 2011;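 active = inhibition of the ligand-induced calcium signal above about 50% at the single tested concentration, limit read from the data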
TAAR1 ag: human TAAR1 agonists, primary screen, Fluo-8 calcium fluorescence, CHO RD-HGA16 cells; Trace amine-associated receptor 1 (Homo sapiens), Q96RJ0; 0.99% of 360,000 active; AID 624467, 2012; activation, % at 3 µM; vehicle wells 0%, saturating PEA agonist 100%;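 active = activation above the mean activation of all test compounds in the run plus 3 SD, cut at about 38% in these data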
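test system = CHO RD-HGA16 cells carrying human TAAR1 plus Gα16 | schedule = 17-24 h seeding, 75 min 37 °C dye, 30 min RT | compound dosing = 3 µM single concentration | control set = DMSO and PEA EC100 | replicates = n 1 | signal = Fluo-8 fluorescence, 5 s baseline then 140 s kinetic read | measure = percent activation vs PEA EC100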
TMEM16A reconf: TMEM16A chloride channel inhibitors, confirmation, cell-based, re-confirmation. shares compounds with ANO1 block. inhibition, % at 10 µM. HEK293 TMEM16A/YFP-H148Q, iodide quench fluorescence; ionomycin added to raise cell calcium. AID 652189, 2013. 39% of 2,300 active;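 active = mean duplicate percent inhibition, scaled so buffer wells are 0 and the reference blocker 100, over three buffer SD above buffer mean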
HEK293 Ca mobil: calcium mobilization in TMEM16A/YFP HEK293 cells, confirmation, counter-screen for TMEM16A inhibitor project | shares compounds with ANO1 block | Fluo4 calcium mobilization | calcium response (% of ionomycin), % at 10 µM | 2% of 2,300 active | AID 652231, 2013;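 active = duplicate-averaged calcium signal over 20% of the ionomycin maximum, relative to buffer baseline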;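 note: each well's signal is peak minus trough fluorescence divided by its pre-addition baseline; 0% = buffer wells and 100% = ionomycin wells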
YFP-HEK293 quench: iodide YFP quench changes in parental YFP-HEK293, counter-screen for TMEM16A inhibitor project, cell-based. shares compounds with ANO1 block. ionomycin. YFP ratio F(max-min)/F0 at 10 µM. 2,300 tested, under 10 active;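 active = yellow fluorescent protein signal ratio exceeding the buffer control mean by over 5 SD of those controls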;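 note: ratio is mean of duplicate wells from kinetic YFP trace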
ClC-1 rat inh: ClC-1 chloride channel inhibition, selectivity assay for TMEM16A inhibitor project, cell-based, voltage-dependent ClC-1; shares compounds with ANO1 block; CHO ClC-1-YFP, iodide influx fluorescence quench; iodide control reads 0, buffer control 100; ratio percent, % at 10 µM; 2,300 tested, under 10 active; AID 652236, 2013;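 active = duplicate-mean ratio percent above the mean of iodide-only control wells, which defines zero, plus 5 of their SD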;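 note: higher percent means stronger block of ClC-1 iodide influx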
Active calls of the source: *; i = inactive; . = no result given. This is a sample that favours compounds with a hit; in the whole collection about 3.9% have one here.

SMILES	CRFBP-R2 agonist	TAAR1 antagonist	ANO1 block	TMEM16A act	CRFBP-R2 block	TAAR1 ag	TMEM16A reconf	HEK293 Ca mobil	YFP-HEK293 quench	ClC-1 rat inh
CCN(CC)S(=O)(=O)c1ccc(NC(=O)c2ccc(N(C)S(C)(=O)=O)cc2)cc1	5	-4	100*	i	-24	14	20%*	i	-1	-13
CC(C(=O)O)c1ccc2c(c1)[nH]c1ccc(Cl)cc12 (stereo not given)	-1	-19	25*	i	4	3	i	i	-1	-15
Cc1ccc(CSc2nnc(NC(=O)C3=COCCO3)s2)cc1	1	4	.	i	-8	3	.	.	.	.
COc1cc(NC(=O)CSc2nnc3ccccn23)cc(OC)c1OC	-3	-9	.	.	-19	1	.	.	.	.
CC(=O)NCCC(Cc1ccccc1)c1ccco1 (stereo not given)	-2	2	100*	i	-3	1	i	i	-0.87	-10
Cc1ccccc1OCC(=O)N/N=C/c1cc2ccccc2nc1Cl	-2	6	25*	i	-32	4	20%*	i	-1.1	-16
COc1ccc(-c2csc(NC(=O)Cc3ccccc3)n2)cc1OC	0	4	i	i	12	1	.	.	.	.
CN(Cc1ccccc1)C(=O)c1ncn(C)c1C(=O)N(C)Cc1ccccc1	-3	8	.	i	-15	3	.	.	.	.
Fc1ccc(CCNC(=S)Nc2ccc(F)c(Cl)c2)cc1	5	23	100*	-4.7*	-5	13	37%*	i	-1.1	-14
O=C(NCc1cccc(C(F)(F)F)c1)c1ccc2nc([C@H]3C[C@H](O)[C@@H](CO)O3)[nH]c2c1	.	-9	.	.	.	-1	.	.	.	.
Cc1nn(C)c(Nc2ccc(Br)cc2)c1Br	0	8	100*	i	26	6	i	i	-0.98	-25
CCOC(=O)c1ccccc1NS(=O)(=O)c1ccc(OCC)cc1	1	18	25*	i	12	17	i	i	-1.2	-8
Cc1ccc(Cl)cc1N1CCN(C(=O)C2CCC(=O)N(C3CCCCCC3)C2)CC1 (stereo not given)	-2	-19	100*	i	5	3	18%*	i	-1.3	-16
CCN(CC)c1c(-c2ccccc2)c2cc(C)ccc2[nH]c1=O	0	-14	25*	i	-33	-1	i	i	-1.1	-9
COc1ccc(C(=O)c2sc(Nc3ccccc3)nc2C)cc1	8	13	i	i	-45	16	i	i	-0.96	-14
COc1cccc(Oc2cn[nH]c2-c2ccc(OC)cc2O)c1	-2	28	25*	i	36	0	20%*	i	-1.3	-13
CC1(C)COCN1S(=O)(=O)c1ccc(C(=O)Nc2nnc(-c3ccc(Cl)s3)o2)cc1	90*	.	100*	.	22	.	i	i	-0.86	-18
O=C(NCC(O)c1ccccc1)c1ccc(Cl)c(S(=O)(=O)N2CCCC2)c1 (stereo not given)	3	.	i	i	-5	.	.	.	.	.
CC(NC(=O)Nc1cccc([N+](=O)[O-])c1)(C(F)(F)F)C(F)(F)F	45	0	100*	i	13	6	i	i	-0.88	-14
Cc1ccc(S(=O)(=O)N2CCCOC2CNC(=O)C(=O)NCc2cccs2)cc1 (stereo not given)	-1	0	i	i	-4	-1	.	.	.	.
Cc1cccc(N2CCN(C(=O)CN3CCOc4ccccc43)CC2C)c1 (stereo not given)	7	13	25*	i	-9	2	i	i	-1.1	-12
COc1cccc(CNC(=O)CC2C(=O)NCCN2CCCc2ccccc2)c1 (stereo not given)	0	-15	i	i	10	19	.	.	.	.
O=[N+]([O-])c1nccn1CC(O)CCN1CCOCC1 (stereo not given)	.	-17	.	.	.	1	.	.	.	.
COc1cccc(CNC(=O)CN2C(=O)COc3ccc(S(=O)(=O)N4CCCC4)cc32)c1	0	-16	i	i	2	8	.	.	.	.
O=C(Nc1nc(-c2ccc(S(=O)(=O)N3CCCC3)cc2)cs1)c1cccs1	1	39	25*	i	-16	23	26%*	i	-0.75	-6
SMILES	CRFBP-R2 agonist	TAAR1 antagonist	ANO1 block	TMEM16A act	CRFBP-R2 block	TAAR1 ag	TMEM16A reconf	HEK293 Ca mobil	YFP-HEK293 quench	ClC-1 rat inh
C/C(=N\NC(N)=O)C1CC(Cc2ccccc2)C(=O)O1 (stereo not given)	-1	1	i	i	2	2	.	.	.	.
N#Cc1ccsc1NC(=O)CSc1ncnc2ccccc12	-2	9	100*	i	-2	11	i	i	-1.2	-2
O=C(NC(=S)NNC(=O)c1ccco1)c1ccccc1	-1	-6	i	i	9	7	.	.	.	.
COc1ccc2oc3cc(C)[n+]([O-])c(-c4ccc(Br)cc4)c3c2c1	0	-20	25*	i	-4	0	22%*	i	-1.3	-12
COc1ccc(CN(CC(=O)NCCc2ccccc2)C(=O)CCC(=O)Nc2ccccn2)cc1	0	3	i	i	-8	4	.	.	.	.
CCOc1ccc(NC(=S)Nc2ccccc2C2(C)CC2)cc1	-5	-15	i	i	4	0	.	.	.	.
CSCCC(NC(=O)COc1ccccc1)C(=O)NCc1cccs1 (stereo not given)	6	-25	i	i	-2	1	.	.	.	.
CC1(C(=O)OCC(=O)Nc2ccc3ccccc3c2)CC1(Cl)Cl (stereo not given)	2	20	25*	i	-5	0	i	i	-0.81	-17
